Laboratory results as given in ChEMBL document CHEMBL3286129, “Optimization of peptidomimetic boronates bearing a P3 bicyclic scaffold as proteasome inhibitors” (Eur J Med Chem, 2014).

How the values were obtained:
[1] = Growth inhibition of human UACC62 cells; format: functional; details: UACC-62
CAKI-1 = assay: Growth inhibition of human CAKI-1 cells; format: functional
PC-3 = assay: Growth inhibition of human PC3 cells; format: functional
[2] = Growth inhibition of human NCI-ADR-RES cells; format: functional
[3] = Growth inhibition of human BT549 cells; format: functional
CCRF-CEM = assay: Growth inhibition of human CCRF-CEM cells; format: functional
SW-620 = assay: Growth inhibition of human SW620 cells; format: functional
[4] = Growth inhibition of human OVCAR3 cells; format: functional; details: OVCAR-3
SK-MEL-2 = assay: Growth inhibition of human SK-MEL-2 cells; format: functional
[5] = Growth inhibition of human HCC2998 cells; format: functional; details: HCC 2998
KM12 = assay: Growth inhibition of human KM12 cells; format: functional
HL-60(TB) = assay: Growth inhibition of human HL-60(TB) cells; format: functional
M14 = assay: Growth inhibition of human M14 cells; format: functional
A498 = assay: Growth inhibition of human A498 cells; format: functional
SNB-75 = assay: Growth inhibition of human SNB75 cells; format: functional
U-251 = assay: Growth inhibition of human U251 cells; format: functional
NCI-H23 = assay: Growth inhibition of human NCI-H23 cells; format: functional
[6] = Cytotoxicity against human colon cancer cells assessed as cell growth at 10 uM relative to control; format: functional; details: Cancer cell lines, read-out: Activity
Summary of the method: (§1)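 Single-concentration screen against a panel of human cancer cell lines. Each value is the mean percent growth across the cell lines of that tumour subpanel.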

[7] = Cytotoxicity against human ovarian cancer cells assessed as cell growth at 10 uM relative to control; format: functional; details: Cancer cell lines, read-out: Activity; summary of the method: as §1
T47D = assay: Growth inhibition of human T47D cells; format: functional
NCI-H460 = assay: Growth inhibition of human NCI-H460 cells; format: functional
RPMI-8226 = assay: Growth inhibition of human RPMI8226 cells; format: functional
[8] = Cytotoxicity against human melanoma cells assessed as cell growth at 10 uM relative to control; format: functional; details: read-out: Activity; summary of the method: as §1
[9] = Growth inhibition of human HCT15 cells; format: functional
786-0 = assay: Growth inhibition of human 786-0 cells; format: functional
[10] = Cytotoxicity against human prostate cancer cells assessed as cell growth at 10 uM relative to control; format: functional; details: Cancer cell lines, read-out: Activity; summary of the method: as §1
A549 = assay: Growth inhibition of human A549/ATCC cells; format: functional
K562 = assay: Growth inhibition of human K562 cells; format: functional
[11] = Growth inhibition of human UACC257 cells; format: functional
SK-MEL-28 = assay: Growth inhibition of human SK-MEL-28 cells; format: functional
[12] = Growth inhibition of human OVCAR5 cells; format: functional; details: OVCAR-5
HCT-116 = assay: Growth inhibition of human HCT116 cells; format: functional
[13] = Cytotoxicity against human NSCLC cells assessed as cell growth at 10 uM relative to control; format: functional; details: read-out: Activity; summary of the method: as §1
MDA-MB-468 = assay: Growth inhibition of human MDA-MB-468 cells; format: functional
TK-10 = assay: Growth inhibition of human TK10 cells; format: functional
[14] = biological target: T1, Proteasome Macropain subunit MB1 (Homo sapiens) (UniProt P28074); assay: Inhibition of chymotrypsin-like activity of 20S proteasome in human erythrocytes using Suc-Leu-Leu-Val-Tyr-AMC as substrate at 20 uM by fluorescence assay relative to control
T1 sequence (whole entry): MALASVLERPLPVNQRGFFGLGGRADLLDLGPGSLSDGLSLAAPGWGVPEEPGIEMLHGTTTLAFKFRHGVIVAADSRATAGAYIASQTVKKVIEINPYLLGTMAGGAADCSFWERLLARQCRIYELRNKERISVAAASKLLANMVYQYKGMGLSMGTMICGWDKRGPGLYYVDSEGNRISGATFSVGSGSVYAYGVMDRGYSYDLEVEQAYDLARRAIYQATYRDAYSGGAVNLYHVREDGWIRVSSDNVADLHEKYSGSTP
Summary of the method: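 Single inhibitor concentration, equivalent DMSO as negative control. AMC fluorescence read at ex 380/em 460 nm; percent inhibition of ChT-L activity.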

[15] = read-out: LC50 (the source's name)

With `CC(C)C[C@H](NC(=O)CCn1ccc2ncccc2c1=O)B(O)O` the GI50 [1] was 5.55 µM, the LC50 (concentration killing 50% of cells) [1] was > 100 µM and the TGI [1] was 48.8 µM. The GI50 (CAKI-1) was 19.4 µM, the TGI (CAKI-1) was > 100 µM and the CC50 (CAKI-1; [15]) was > 100 µM. The GI50 (PC-3) was 41.4 µM, the TGI (PC-3) was > 100 µM and the CC50 (PC-3; [15]) was > 100 µM. The GI50 [2] was > 100 µM, the LC50 [2] was > 100 µM and the TGI [2] was > 100 µM. For the same compound, the GI50 ([3]; BT-549) was 3.49 µM, the TGI ([3]; BT-549) was 12.5 µM and the CC50 ([3]; BT-549, read-out: LC50 (the source's name)) was > 100 µM. For the same compound, the GI50 (CCRF-CEM) was 2.35 µM, the TGI (CCRF-CEM) was > 100 µM and the CC50 (CCRF-CEM; [15]) was > 100 µM. For the same compound, the GI50 (SW-620) was 4.62 µM, the LC50 (SW-620) was > 100 µM and the TGI (SW-620) was > 100 µM. For the same compound, the GI50 [4] was 4.65 µM, the LC50 (concentration killing 50% of cells) [4] was > 100 µM and the TGI [4] was 31.9 µM. The GI50 (SK-MEL-2) was 18.3 µM, the LC50 (SK-MEL-2) was > 100 µM and the TGI (SK-MEL-2) was > 100 µM. For the same compound, the GI50 [5] was 13.6 µM, the LC50 [5] was 90.2 µM and the TGI [5] was 35 µM. For the same compound, the GI50 (KM12) was 17 µM, the LC50 (KM12) was > 100 µM and the TGI (KM12) was 49.6 µM. The GI50 (HL-60(TB)) was 6.88 µM, the TGI (HL-60(TB)) was > 100 µM and the GI50 (M14) was 4.11 µM. It also gave an LC50 (concentration killing 50% of cells) (M14) of 97.9 µM, a TGI (M14) of 22.3 µM and a GI50 (A498) of 3.07 µM. The LC50 (A498) was > 100 µM, the TGI (A498) was 24.3 µM and the GI50 (SNB-75) was 13.3 µM. The LC50 (SNB-75) was > 100 µM, the TGI (SNB-75) was 44.9 µM and the GI50 (U-251) was 33 µM. For the same compound, the TGI (U-251) was > 100 µM, the CC50 (U-251; [15]) was > 100 µM and the GI50 (NCI-H23) was 25.4 µM. The TGI (NCI-H23) was > 100 µM, the CC50 (NCI-H23; [15]) was > 100 µM and the growth at 10 µM [6] was 78.1%. For the same compound, the growth at 10 µM [7] was 84.2%, the GI50 (T47D) was 4.67 µM and the TGI (T47D) was > 100 µM. For the same compound, the CC50 (T47D; [15]) was > 100 µM, the GI50 (NCI-H460) was 36.2 µM and the LC50 (NCI-H460) was > 100 µM. For the same compound, the TGI (NCI-H460) was > 100 µM, the GI50 (RPMI-8226) was 3.22 µM and the TGI (RPMI-8226) was > 100 µM. The CC50 (RPMI-8226; [15]) was > 100 µM, the growth at 10 µM [8] was 60.4% and the GI50 ([9]; HCT-15) was 21.3 µM. The TGI ([9]; HCT-15) was > 100 µM, the CC50 ([9]; HCT-15, read-out: LC50 (the source's name)) was > 100 µM and the GI50 (786-0) was 7.94 µM. For the same compound, the TGI (786-0) was > 100 µM, the CC50 (786-0; [15]) was > 100 µM and the growth at 10 µM [10] was 98.5%. The GI50 (A549) was 38 µM, the TGI (A549) was > 100 µM and the CC50 (A549; [15]) was > 100 µM. For the same compound, the GI50 (K562) was 17.2 µM, the TGI (K562) was > 100 µM and the CC50 (K562; [15]) was > 100 µM. The GI50 ([11]; UACC-257) was 10.1 µM, the TGI ([11]; UACC-257) was 47 µM and the CC50 ([11]; UACC-257, read-out: LC50 (the source's name)) was > 100 µM. The GI50 (SK-MEL-28) was 7.17 µM, the TGI (SK-MEL-28) was > 100 µM and the CC50 (SK-MEL-28; [15]) was > 100 µM. The GI50 [12] was 17.1 µM, the LC50 [12] was > 100 µM and the TGI [12] was > 100 µM. The GI50 (HCT-116) was 3.3 µM, the LC50 (HCT-116) was 86.2 µM and the TGI (HCT-116) was 16.5 µM. For the same compound, the growth at 10 µM [13] was 80.3%, the GI50 (MDA-MB-468) was 2.04 µM and the TGI (MDA-MB-468) was 9.96 µM. For the same compound, the CC50 (MDA-MB-468; [15]) was > 100 µM, the GI50 (TK-10) was 5.16 µM and the LC50 (TK-10) was > 100 µM. The TGI (TK-10) was 47.7 µM and the inhibition [14] was > 40%.
